What was measured:
[1] = tested on: LN229 human glioblastoma cells; experiment: WST cell viability assay, LN229; assay type: cell-based
How it was run: (§1)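 Cells (MEM, 10% FBS, 37 °C, 5% CO₂) were seeded at 3 × 10³/well and pre-incubated 24 h. They were treated with test compound at 0.16, 0.8, 4, 20 or 100 μM for 24, 48 or 72 h, with DMSO as vehicle control. WST-1 was then added for 4 h at 37 °C and absorbance read at 516 nm (reference 600 nm). Viability was taken relative to untreated cells and IC50 read from dose-response curves at each time; ≥3 independent experiments.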

[2] = tested on: A172 human glioblastoma cells; experiment: WST cell viability assay, A172; assay type: cell-based
How it was run: as §1

[3] = tested on: normal human astrocytes (NHA); experiment: WST cell viability assay, NHA; assay type: cell-based
How it was run: as §1

[4] = tested on: LN229 cells; experiment: Flow cytometry analysis of cell cycle and apoptosis; assay type: cell-based, human; settings: for G0-G1, percentage of cells: LN229, 4 μM
How it was run: (§2)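 Cells from MD Anderson were grown in MEM with 10% FBS, penicillin-streptomycin and 1% glutamine at 37 °C, 5% CO₂. About 1 × 10⁶ cells per 10-cm plate were exposed to test compound (4 or 10 μM) for 0, 24, 48 or 72 h. Cells were spun down, PBS-washed, fixed overnight (12 h) in chilled 70% ethanol and PI-stained. Sub-G1, G0/G1, S and G2/M fractions were measured; mean ± S.D. of three experiments, untreated controls at each time.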

[5] = tested on: A172 cells; experiment: as above; assay type: cell-based, human; settings: for G0-G1, percentage of cells / Sub G1, percentage of cells: A172, 4 μM
How it was run: as §2

[6] = DPPH radical scavenging assay

## CCCN(C)CCc1c[nH]c2ccccc12 [MPT, Methylprophyl tryptamine, reference compound]
[1]; LN229, 24 h
  IC50: 448 ± 300 nM
[1]; LN229, 48 h
  IC50: 447 ± 10 nM
[1]; LN229, 72 h
  IC50: 440 ± 70 nM
[2]; A172, 48 h
  IC50: 440 ± 130 nM
[2]; A172, 72 h
  IC50: 430 ± 90 nM
[3]; 24 h
  IC50: 490 ± 30 nM
[3]; 48 h
  IC50: 470 ± 40 nM
[3]; 72 h
  IC50: 450 ± 40 nM

## COc1ccc(C(c2c(O)c3ccccc3oc2=O)c2c(O)c3ccccc3oc2=O)cc1 [HL, 3,3′-[(4-methoxyphenyl)methanediyl]bis(4-hydroxy-2Hchromen-2-one)]
[1]; LN229, 24 h
  IC50: 9550 nM
[1]; LN229, 48 h
  IC50: 1780 ± 50 nM
[1]; LN229, 72 h
  IC50: 850 ± 70 nM
[2]; A172, 72 h
  IC50: 950 nM
[2]; Homo sapiens, A 172, 24 h, A172, 24 h
  IC50: 2680 ± 190 nM
[4]; LN229
  cell cycle arrest, phase: arrested at G0/G1 phase
[4]; 24 h
  G0-G1, percentage of cells: 70.33%
[4]; 48 h
  G0-G1, percentage of cells: 61.70%
[4]; 72 h
  G0-G1, percentage of cells: 41.11%
[5]; A172
  cell cycle arrest, phase: cell cycle arrest was caused at G0/G1 phase
[5]; 24 h
  G0-G1, percentage of cells: 67.66%
[5]; 48 h
  Sub G1, percentage of cells: 6.48%
[5]; 72 h
  G0-G1, percentage of cells: 59.23%
  Sub G1, percentage of cells: 4.55%
[6]; 250 μM/mL
  Percentage of antioxidant activity (DPPH): 10.37 ± 0.08%
[6]; 500 μM/mL
  Percentage of antioxidant activity (DPPH): 15.12 ± 0.03%
[6]; 750 μM/mL
  Percentage of antioxidant activity (DPPH): 19.41 ± 0.02%
[6]; 1000 μM/mL
  Percentage of antioxidant activity (DPPH): 25.62 ± 0.07%
[3]; 48 h
  IC50: 640 ± 60 nM
[3]; Homo sapiens, Astrocyte, 24 h
  IC50: 3210 ± 40 nM
[3]; Homo sapiens, Astrocyte, 72 h
  IC50: 220 ± 40 nM

## O=C1O[C@H]([C@@H](O)CO)C(O)=C1O [Ascorbic acid, reference compound]
[6]; 250 μM/mL
  Percentage of antioxidant activity (DPPH): 74.08 ± 0.04%
[6]; 500 μM/mL
  Percentage of antioxidant activity (DPPH): 80.24 ± 0.01%
[6]; 750 μM/mL
  Percentage of antioxidant activity (DPPH): 85.79 ± 0.1%
[6]; 1000 μM/mL
  Percentage of antioxidant activity (DPPH): 92.059 ± 0.08%

— article PMC10338367 (Heliyon, 2023)
